From ChEMBL document CHEMBL2034945, “Bioactive quassinoids from the seeds of Brucea javanica” (J Nat Prod, 2012)

Assays:
Type in all cases: functional, cell-based
[1] = system: HCT-8; experiment: Cytotoxicity against human HCT8 cells by MTT assay
How it was run: (§1)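 Colorimetric MTT assay on human cancer lines: HCT-8 colon, HepG2 hepatoma, BGC-823 gastric, A549 lung epithelial and SKOV3 ovarian. Paclitaxel was the positive control. IC50 was reported.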

[2] = system: HepG2; experiment: Cytotoxicity against human HepG2 cells by MTT assay; how it was run: as §1
[3] = system: BGC-823; experiment: Cytotoxicity against human BGC823 cells by MTT assay; how it was run: as §1
[4] = system: A549; experiment: Cytotoxicity against human A549 cells by MTT assay; how it was run: as §1
[5] = system: SK-OV-3; experiment: Cytotoxicity against human SKOV3 cells by MTT assay; how it was run: as §1
[6] = Antiinflammatory activity in rat polymorphonuclear leukocytes assessed as inhibition of LPS-stimulated nitric oxide production after 20 mins by Griess method
How it was run: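 Rat polymorphonuclear leukocytes were stimulated with LPS, and nitric oxide in the culture supernatant was measured by Griess reaction. Supernatant or sodium nitrite standard was mixed 1:1 with Griess reagent (0.1% N-(1-naphthyl)ethylenediamine dihydrochloride plus 1% sulfanilamide in 5% phosphoric acid, combined within 1 h of preparation). After 20 min at room temperature, absorbance was read at 540 nm. Dexamethasone was the positive control. IC50 was reported.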

| IC50 [6] [µM] | SMILES | IC50 [1] [µM] | IC50 [2] [µM] | IC50 [3] [µM] | IC50 [4] [µM] | IC50 [5] [µM] |
| --- | --- | --- | --- | --- | --- | --- |
|  | COC(=O)[C@@]12OC[C@]34[C@H]([C@@H](O)[C@@H]1O)[C@@](C)(CC(=O)O)[C@H]([C@@H](C)C(=O)O)C[C@H]3OC(=O)[C@H](OC(=O)C=C(C)C)[C@@H]24 [JAVANIC ACID A] | > 10 | > 10 | > 10 | > 10 | > 10 |
|  | CC(=O)O[C@H]1C(=O)[C@@]2(C)[C@H]([C@H](OC(=O)c3ccccc3)[C@]3(O)C[C@H](OC(=O)[C@H](O)[C@@H](NC(=O)c4ccccc4)c4ccccc4)C(C)=C1C3(C)C)[C@]1(OC(C)=O)CO[C@@H]1C[C@@H]2O [PACLITAXEL] |  |  |  |  | < 0.0001 |
| 1.9 | COC(=O)[C@@]12OC[C@]34[C@H]([C@@H](O)[C@@H]1O)[C@@]1(C)CC(=O)C(O)=C(C)[C@@H]1C[C@H]3OC(=O)[C@H](OC(C)=O)[C@@H]24 [BRUCEINE B] | 2 | 0.81 | 0.81 | 1.3 | 0.12 |
|  | COC(=O)[C@@H](C)[C@@H]1C[C@H]2OC(=O)[C@H](OC(=O)C=C(C)C)[C@H]3[C@]4(C(=O)OC)OC[C@]23[C@H]([C@@H](O)[C@@H]4O)[C@@]1(C)CC(=O)O | > 10 | > 10 | > 10 | > 10 | > 10 |
|  | CC(=O)[C@@H]1C[C@H]2OC(=O)[C@H](OC(=O)C=C(C)C)[C@H]3[C@]4(C(=O)O)OC[C@]23[C@H]([C@@H](O)[C@@H]4O)[C@@]1(C)CC(=O)O [BRUCEANIC ACID F] | > 10 | > 10 | > 10 | > 10 | > 10 |
|  | COC(=O)[C@@]12OC[C@]34[C@H]([C@@H](O)[C@@H]1O)[C@@]1(C)C=C(O[C@@H]5O[C@H](CO)[C@@H](O)[C@H](O)[C@H]5O)C(=O)[C@@H](C)[C@@H]1C[C@H]3OC(=O)[C@H](OC(=O)C=C(C)C)[C@@H]24 [BRUCEOSIDE A] | > 10 | > 10 | > 10 | > 10 | > 10 |
|  | COC(=O)[C@@]12OC[C@]34[C@H]([C@@H](O)[C@@H]1O)[C@@]1(C)CC(=O)[C@H](O)[C@@H](C)[C@@H]1C[C@H]3OC(=O)[C@H](OC(=O)C=C(C)C)[C@@H]24 [JAVANICOLIDE E] | > 10 | > 10 | 1.43 | 6.36 | 1.49 |
|  | COC(=O)[C@@]12OC[C@]34[C@H]([C@@H](O)[C@@H]1O)[C@@](C)(CC(=O)O)[C@H](C(C)=O)C[C@H]3OC(=O)[C@H](OC(=O)C=C(C)C)[C@@H]24 [BRUCEANIC ACID E] | > 10 | > 10 | > 10 | > 10 | > 10 |
| 0.0023 | C[C@@H]1C[C@H]2[C@@H]3CCC4=CC(=O)C=C[C@]4(C)[C@@]3(F)[C@@H](O)C[C@]2(C)[C@@]1(O)C(=O)CO [DEXAMETHASONE] |  |  |  |  |  |
|  | COC(=O)C[C@]1(C)[C@H]2[C@@H](O)[C@H](O)[C@@]3(C(=O)OC)OC[C@@]24[C@@H](C[C@H]1C(C)=O)OC(=O)[C@H](OC(=O)C=C(C)C)[C@@H]34 [BRUCEANIC ACID E METHYL ESTER] | > 10 | > 10 | > 10 | > 10 | > 10 |
|  | COC(=O)[C@@]12OC[C@@]34[C@@H](CC5=C(C)C(=O)C(O)=C[C@]5(C)[C@H]3[C@@H](O)[C@@H]1O)OC(=O)[C@H](OC(=O)C=C(C)C)[C@@H]24 [DEHYDROBRUSATOL] | > 10 | 3.3 | 4.8 | 7.3 | 2.5 |
|  | COC(=O)[C@@]12OC[C@]34[C@H]([C@@H](O)[C@@H]1O)[C@@]1(C)C[C@H](O)C(=O)[C@@H](C)[C@@H]1C[C@H]3OC(=O)[C@H](OC(=O)C=C(C)C)[C@@H]24 [JAVANICOLIDE H] | > 10 | > 10 | 0.52 | 0.95 | 0.23 |
|  | CC1=CC(=O)[C@@H](O)[C@]2(C)[C@H]3[C@@H](O)[C@H](O)[C@]4(C)OC[C@@]35[C@@H](C[C@@H]12)OC(=O)[C@H](O)[C@]54O [BRUCEINE D] | 2 | 1.2 | 1.2 | 3.9 | 0.76 |
|  | CC1=CC(=O)[C@@H](O)[C@]2(C)[C@H]3[C@@H](O)[C@H](O)[C@@]4(CO)OC[C@@]35[C@@H](C[C@@H]12)OC(=O)[C@H](O)[C@]54O [BRUCEINE H] | 1.3 | 2.8 | 2.1 | 9.3 | 0.33 |
|  | COC(=O)[C@]12OC[C@@]34[C@H](C[C@H]5[C@H](C)C(=O)C(O[C@@H]6O[C@H](CO)[C@@H](O)[C@H](O)[C@H]6O)=C[C@]5(C)[C@H]3[C@@H](O)[C@@H]1O)OC(=O)[C@H](OC(=O)/C=C(\C)C(C)C)[C@@H]24 [BRUCEANTINOSIDE A] | > 10 | > 10 | > 10 | > 10 | > 10 |

| SMILES | IC50 [6] [µM] | IC50 [1] [µM] | IC50 [2] [µM] | IC50 [3] [µM] | IC50 [4] [µM] | IC50 [5] [µM] |
| --- | --- | --- | --- | --- | --- | --- |
| CC1=C[C@H](O)[C@@H](O)[C@]2(C)[C@H]3[C@@H](O)[C@H](O)[C@@]4(C)OC[C@@]35[C@@H](C[C@@H]12)OC(=O)[C@H](O)[C@]54O [BRUCEINE E] | 5 | 6.7 | 2.9 | 2.2 | > 10 | 2.2 |
